In ChEMBL document CHEMBL1123546, “Inhibition of cyclic nucleotide phosphodiesterases from pig coronary artery by benzo-separated analogues of 3-isobutyl-1-methylxanthine” (J Med Chem, 1986) one finds I50 and IC50 data, which are given here for 20 compounds.

In one experiment the target is Phosphodiesterase 1 (Homo sapiens, UniProt P54750+Q01064+Q14123). The experiment in a line: Inhibition of Calmodulin Sensitive Phosphodiesterase 1 from pig coronary artery. It counts as tissue-based, Sus scrofa. Particulars: target entry is the homologue from another species. A digest of the protocol: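 Media plus intima of porcine coronary artery homogenized in 20 mM Tris-HCl pH 7.5, 2 mM Mg(OAc)2, 1 mM DTT. The soluble fraction was resolved on DEAE-cellulose and peak I was pooled. Assay used 1 μM cGMP with calcium + calmodulin, 30 °C for 30 min, at 10-20% hydrolysis. Analogues were tested at 1-100 μM with 3% final Me2SO. I50 was taken as the concentration giving 50% inhibition of hydrolysis.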

Experiment [1] deals with cGMP-dependent 3',5'-cyclic phosphodiesterase (Homo sapiens, UniProt O00408). The experiment in a line: Inhibition of Phosphodiesterase 2 from pig coronary artery. It counts as tissue-based, Sus scrofa. Particulars: target entry is the homologue from another species; read-out: I50. A digest of the protocol:
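Pooled peak II was the enzyme source, taken from DEAE-cellulose fractionation of soluble porcine coronary media plus intima homogenate (20 mM Tris-HCl pH 7.5, 2 mM Mg(OAc)2, 1 mM DTT). Hydrolysis of 1 μM cAMP ran at 30 °C for 30 min, with enzyme dilution set for 10-20% hydrolysis. Analogues were tested at 1-100 μM in 3% final Me2SO. I50 was the concentration giving 50% inhibition.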

cGMP-dependent 3',5'-cyclic phosphodiesterase, sequence (O00408 whole entry): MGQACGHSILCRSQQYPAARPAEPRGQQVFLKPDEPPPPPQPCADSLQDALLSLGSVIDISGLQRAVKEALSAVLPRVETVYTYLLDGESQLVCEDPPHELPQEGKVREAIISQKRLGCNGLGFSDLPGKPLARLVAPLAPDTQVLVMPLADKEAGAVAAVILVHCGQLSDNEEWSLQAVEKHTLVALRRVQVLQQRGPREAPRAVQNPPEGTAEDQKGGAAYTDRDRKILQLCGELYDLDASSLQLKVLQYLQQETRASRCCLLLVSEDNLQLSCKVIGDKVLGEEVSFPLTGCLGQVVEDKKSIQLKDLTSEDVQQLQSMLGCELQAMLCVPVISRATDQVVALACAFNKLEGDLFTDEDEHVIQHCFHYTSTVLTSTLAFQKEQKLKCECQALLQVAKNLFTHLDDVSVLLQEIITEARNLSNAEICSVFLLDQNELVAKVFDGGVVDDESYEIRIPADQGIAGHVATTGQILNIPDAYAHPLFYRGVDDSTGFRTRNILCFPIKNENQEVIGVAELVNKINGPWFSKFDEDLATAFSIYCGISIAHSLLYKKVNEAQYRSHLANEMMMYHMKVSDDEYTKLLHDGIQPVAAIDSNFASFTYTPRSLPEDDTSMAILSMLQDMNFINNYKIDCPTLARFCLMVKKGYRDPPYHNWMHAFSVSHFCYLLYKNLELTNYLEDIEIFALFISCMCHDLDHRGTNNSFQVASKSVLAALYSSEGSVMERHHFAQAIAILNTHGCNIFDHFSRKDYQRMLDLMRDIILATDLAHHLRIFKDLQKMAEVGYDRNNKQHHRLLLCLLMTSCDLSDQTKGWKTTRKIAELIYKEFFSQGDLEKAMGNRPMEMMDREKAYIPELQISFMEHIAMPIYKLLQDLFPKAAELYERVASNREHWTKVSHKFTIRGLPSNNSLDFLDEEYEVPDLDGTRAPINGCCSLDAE

In the case of `CC(C)CCn1c(=O)c2cc3nc[nH]c3cc2n(CC(C)C)c1=O`, the I50 on Phosphodiesterase 1 is more than 25 µM. Further, the IC50 in experiment [1] is 20 µM.
`COCc1nc2c([nH]1)c(=O)n(C)c(=O)n2CC(C)C` registered an I50 at Phosphodiesterase 1 of 5.2 µM. Moreover, in experiment [1], the IC50 is 212 µM.
Taken in the same sequence, the figures for `CC(C)CCn1c(=O)c2nc[nH]c2n(CC(C)C)c1=O` were 86 µM and 17 µM.
In turn, `CC(C)Cn1c(=O)n(C)c(=O)c2cc3[nH]c(C(C)(C)C)nc3cc21` came in with an I50 on Phosphodiesterase 1 of 41 µM. In experiment [1], the IC50 is more than 50 µM.
Taken in the same sequence, the figures for `CC(C)Cn1c(=O)n(C)c(=O)c2cc3c(cc21)ncn3Cc1ccccc1` were 1.2 µM and 14 µM.
Compound `CC(C)Cn1c(=O)n(C)c(=O)c2c3c(ccc21)ncn3Cc1ccccc1` gave an I50 on Phosphodiesterase 1 of 19 µM. Moreover, the IC50 in experiment [1] stood at 14 µM.
Taken in the same sequence, the figures for `CC(C)Cn1c(=O)n(C)c(=O)c2cc3[nH]cnc3cc21` were 40 µM and 89 µM.
Taken in the same sequence, the figures for `CC(C)Cn1c(=O)n(C)c(=O)c2c3nc(C(C)(C)C)[nH]c3ccc21` were more than 50 µM and 44 µM.
The compound `CC(C)CCn1c(=O)c2c3nc[nH]c3ccc2n(CC(C)C)c1=O` showed an I50 on Phosphodiesterase 1 of more than 25 µM. For the same compound, in experiment [1], the IC50 was determined as 19 µM.
At Phosphodiesterase 1, `COCc1nc2cc3c(=O)n(C)c(=O)n(CC(C)C)c3cc2[nH]1` returned an I50 of 36 µM. Besides, the IC50 in experiment [1] was more than 50 µM.
As for `Cc1nc2c(ccc3c2c(=O)n(C)c(=O)n3CC(C)C)[nH]1`, the I50 on Phosphodiesterase 1 is 15 µM. Also, the IC50 in experiment [1] was more than 25 µM.
At Phosphodiesterase 1, `COCc1nc2c(ccc3c2c(=O)n(C)c(=O)n3CC(C)C)[nH]1` showed an I50 of 54 µM. Further, the IC50 in experiment [1] came out at 66 µM.
Taken in the same sequence, the figures for `CC(C)Cn1c(=O)n(C)c(=O)c2c1ncn2Cc1ccccc1` were 4.4 µM and 108 µM.
As to `Cc1nc2cc3c(cc2[nH]1)c(=O)n(C)c(=O)n3CC(C)C`, the I50 on Phosphodiesterase 1 came to 36 µM. The IC50 in experiment [1] was more than 50 µM.
In the case of `CC(C)Cn1c(=O)n(C)c(=O)c2c3nc[nH]c3ccc21`, the I50 on Phosphodiesterase 1 worked out at 8.4 µM. Also, the IC50 in experiment [1] turned out to be 18 µM.
Take `CC(C)Cn1c(=O)n(C)c(=O)c2nc[nH]c21` [ISOBUTYLMETHYLXANTHINE]: the I50 on Phosphodiesterase 1 was found to be 6.3 µM. Further, the IC50 in experiment [1] turned out to be 15 µM.
Taken in the same sequence, the figures for `Cc1nc2c([nH]1)c(=O)n(C)c(=O)n2CC(C)C` were 1.9 µM and 68 µM.
Turning to `CC(C)Cn1c(=O)n(C)c(=O)c2[nH]c(C(C)(C)C)nc21`, on Phosphodiesterase 1, the I50 amounted to 1.8 µM. In addition, the IC50 in experiment [1] stood at 58 µM.
`CC(C)Cn1c(=O)n(C)c(=O)c2cc3ncn(Cc4ccccc4)c3cc21` registered an I50 on Phosphodiesterase 1 of 4.9 µM. Also, in experiment [1], the IC50 amounted to 27 µM.
Regarding `CC(C)Cn1c(=O)n(C)c(=O)c2c3ncn(Cc4ccccc4)c3ccc21`, at Phosphodiesterase 1, the I50 stood at 20 µM. For the same compound, the IC50 in experiment [1] came out at 13 µM.
